Test results taken from PMC7104935 (Asian Pacific Journal of Tropical Medicine, 2015).
≈ marks a conversion by molar mass, not a printed value. Where “and” joins values, the source holds several entries; their conditions need not be identical. Equal entries are not always repeated. Entries after “also recorded” stand apart in the source; their conditions may differ. Structures can show the parent of a compound that is named as a salt. Where two headings read alike, the source gives them in different places. Marks after values point to notes of the source that are not given here.

How the values were obtained:
[1] = tested on: mouse hepatitis virus (MHV); test: microbe, parasite or virus in culture; format: cell-based, murine coronavirus; settings: for IC50: read-out: IC50 against MHV
[2] = tested on: DENV-2 New Guinea C strain; test: DENV-2 plaque reduction neutralization test; format: cell-based, dengue virus type 2; settings: for Selectivity index (DENV-2): CC50/IC50, '>' values with absence of cytotoxicity; for IC50: Dengue virus, DENV2, BHK-21, read-out: IC50 against DENV-2
How it was run: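 DENV-2 New Guinea C was propagated in C6/36 cells (L15, 3% FBS, 28 °C). 2-fold dilutions were made: extract fraction 166.67 to 0.08 μg/mL, flavonoids 500.00 to 15.63 μg/mL. Each was preincubated 1 h with 90 PFU, then adsorbed 1 h at 37 °C on BHK-21 monolayers (RPMI-1640, 10% FBS). Plates had 1% carboxymethylcellulose overlay for 6 d, then crystal violet plaque count. Run in duplicate, with mAb 3H5 as positive control. IC50 came from % plaque reduction curves.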

in vitro = settings: mouse
[3] = MTT cell viability and proliferation assay, BHK-21 cells; format: cell-based, baby hamster; settings: hamster, BHK-21 cells (monolayers)
How it was run: (§1)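 BHK-21 monolayers were exposed to test compound for 48 h at 37 °C, 5% CO2, at the concentrations used in neutralization tests. MTT was added for 4 h, then 100 g/L SDS in 0.01 mol/L HCl overnight in the dark at room temperature. OD was read at 570 nm. Inhibition rate was taken relative to solvent-treated cells, and CC50 came from the concentration plot. Experiments were repeated; mean and standard deviation reported.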

HSV-1 = settings: cited from earlier work
BHK-21 cells = test: MTT cell viability and proliferation assay, BHK-21 cells; format: cell-based, baby hamster; settings: at concentrations tested in PRNT
How it was run: as §1

SMILES | Duration of inhibition of viral infectivity [1] | IC50 against MHV [1] | MHV inhibition [1] | MIC, anti-MHV activity [1] | Selectivity index (MHV) [1] | IC50 ([1]; Murine coronavirus) [µg/mL] | MIC ([1]; Murine coronavirus, read-out: MIC, anti-MHV activity) [µg/mL] | Cytotoxicity on CCL9.1 cells (CCL9.1 cells) | IC50 ([1]; Murine coronavirus, 1 h) [µg/mL] | Selectivity index (DENV-2) [2] | IC50 [2] [µg/mL] | CC50 (in vitro) [µg/mL] | CC50 at 48 h [3] [µg/mL] | CC50 (CCL9.1 cells; mouse) [µg/mL] | Activity on HSV-1 among flavonoids (HSV-1) | Antiviral activity against MHV [1] | Cytotoxicity to BHK cells (BHK-21 cells) | Anti-DENV-2 activity ([2]; PRNT, 500.00 down to 15.63 μg/mL)
CN(C)CCCSc1ccccc1NC(=O)/C=C/c1ccccc1 [Cinanserin, cinanserin hydrochloride] | 2 days | 62.50 µg/mL | no viral inhibition; also recorded: could not inhibit MHV | 62.50 µg/mL and 62.5 µg/mL | >4.00 ^c and >2.00 ^c | 31.2 | 31.2 | minimal or no cytotoxicity |  |  |  |  |  |  |  |  |  | 
O=c1c(O)c(-c2ccc(O)c(O)c2)oc2cc(O)cc(O)c12 [Quercetin, quercetin] | up to 6 d |  |  |  | 0.93 |  |  |  | 125 (≈ 414 µM) | 0.88 | 177 (≈ 585 µM) | 116 (≈ 385 µM) | 155 (≈ 514 µM) | 116.52 (≈ 386 µM) | highest activity |  |  | 
C[C@@H]1O[C@@H](Oc2c(-c3ccc(O)c(O)c3)oc3cc(O)cc(O)c3c2=O)[C@H](O)[C@H](O)[C@H]1O [Quercitrin, quercetin-3-L-rhamnoside] |  | NIL |  |  |  |  |  |  |  | >1.07 ^c | 467 (≈ 1040 µM) |  |  |  |  | did not exhibit antiviral activity | did not cause cytotoxicity | 
C[C@@H]1O[C@@H](OC[C@H]2O[C@@H](Oc3c(-c4ccc(O)c(O)c4)oc4cc(O)cc(O)c4c3=O)[C@H](O)[C@@H](O)[C@@H]2O)[C@H](O)[C@H](O)[C@H]1O [Rutin, quercetin-3-rutinoside] |  | NIL |  |  |  |  |  |  |  |  |  |  |  |  | no effect at all | did not exhibit antiviral activity | without cytotoxicity | no anti-DENV-2 activity was detected
